What was measured:
Format in all cases: toxicity, cell-based
Fibroblast [1] = assay: Multiplex assay against human fibroblast
In short: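 Compound was added to live cells that had been stained at seeding with Hoechst33342, BioTracker Green Microtubule Cytoskeleton Dye, MitoTracker Red and Annexin V Alexa Fluor 680, and imaging followed on a CQ1 microscope at 37°C and 5% CO2. CellPathfinder machine-learning gating divided cells into Hoechst high-intensity objects or normal cells, normal cells into healthy, pyknosed or fragmented nuclei, and pyknosed cells into mitotic or apoptotic. Tubulin, mitochondrial-mass and membrane-permeability phenotypes are per cents of healthy-nucleus cells.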

Fibroblast [2] = assay: Incucyte cell viability with human fibroblast; conditions: 10 µM, compound concentration 10 uM; note: filed as whole numbers so only -1 and 0 and 1 occur
U2OS = assay: Incucyte cell viability with U2OS; conditions: human, 10 µM, compound concentration 10 uM; note: filed as whole numbers so only -1 and 0 and 1 occur
[3] = 12 h, 1 µM, compound concentration 1 uM, replicate 1
[4] = 12 h, 1 µM, compound concentration 1 uM, replicate 2
[5] = 12 h, 10 µM, compound concentration 10 uM, replicate 1
[6] = 12 h, 10 µM, compound concentration 10 uM, replicate 2
[7] = 24 h, 1 µM, compound concentration 1 uM, replicate 1
[8] = 24 h, 1 µM, compound concentration 1 uM, replicate 2
[9] = 24 h, 10 µM, compound concentration 10 uM, replicate 1
[10] = 24 h, 10 µM, compound concentration 10 uM, replicate 2
[11] = 24 h, replicate number 1, timepoint 24 hours

CN(C)CCOc1ccc(-c2nc(-c3ccncc3)c(-c3ccc4c(c3)CC/C4=N\O)[nH]2)cc1 [SB590885]
Population Apoptotic (%) (Fibroblast [1]; [3]): 86%
Population Fragmented Nuclei (%) (Fibroblast [1]; [3]): 40%
Population Healthy Nuclei (%) (Fibroblast [1]; [3]): 29%
Population Hoechst High Intensity Objects (%) (Fibroblast [1]; [3]): 31%
Population Membrane Permeable-Phenotype (%) (Fibroblast [1]; [3]): 4%
Population Mitochondria Different-Phenotype (%) (Fibroblast [1]; [3]): 1%
Population Mitotic Cells (%) (Fibroblast [1]; [3]): 13%
Population Normal (%) (Fibroblast [1]; [3]): 68%
Population Pyknosed Nuclei (%) (Fibroblast [1]; [3]): 30%
Population Tubulin-Different-Phenotype (%) (Fibroblast [1]; [3]): 12%
Total Cell Count (Fibroblast [1]; [3]): 562
Population Apoptotic (%) (Fibroblast [1]; [4]): 87%
Population Fragmented Nuclei (%) (Fibroblast [1]; [4]): 44%
Population Healthy Nuclei (%) (Fibroblast [1]; [4]): 3%
Population Hoechst High Intensity Objects (%) (Fibroblast [1]; [4]): 32%
Population Membrane Permeable-Phenotype (%) (Fibroblast [1]; [4]): 10%
Population Mitochondria Different-Phenotype (%) (Fibroblast [1]; [4]): 5%
Population Mitotic Cells (%) (Fibroblast [1]; [4]): 12%
Population Normal (%) (Fibroblast [1]; [4]): 67%
Population Pyknosed Nuclei (%) (Fibroblast [1]; [4]): 52%
Population Tubulin-Different-Phenotype (%) (Fibroblast [1]; [4]): 42%
Total Cell Count (Fibroblast [1]; [4]): 833
Population Apoptotic (%) (Fibroblast [1]; [5]): 84%
Population Fragmented Nuclei (%) (Fibroblast [1]; [5]): 38%
Population Healthy Nuclei (%) (Fibroblast [1]; [5]): 48%
Population Hoechst High Intensity Objects (%) (Fibroblast [1]; [5]): 14%
Population Membrane Permeable-Phenotype (%) (Fibroblast [1]; [5]): 4%
Population Mitochondria Different-Phenotype (%) (Fibroblast [1]; [5]): 5%
Population Mitotic Cells (%) (Fibroblast [1]; [5]): 15%
Population Normal (%) (Fibroblast [1]; [5]): 85%
Population Pyknosed Nuclei (%) (Fibroblast [1]; [5]): 12%
Population Tubulin-Different-Phenotype (%) (Fibroblast [1]; [5]): 13%
Total Cell Count (Fibroblast [1]; [5]): 245
Population Apoptotic (%) (Fibroblast [1]; [6]): 100%
Population Fragmented Nuclei (%) (Fibroblast [1]; [6]): 69%
Population Healthy Nuclei (%) (Fibroblast [1]; [6]): 28%
Population Hoechst High Intensity Objects (%) (Fibroblast [1]; [6]): 50%
Population Membrane Permeable-Phenotype (%) (Fibroblast [1]; [6]): 11%
Population Mitochondria Different-Phenotype (%) (Fibroblast [1]; [6]): 16%
Population Mitotic Cells (%) (Fibroblast [1]; [6]): 0%
Population Normal (%) (Fibroblast [1]; [6]): 49%
Population Pyknosed Nuclei (%) (Fibroblast [1]; [6]): 1%
Population Tubulin-Different-Phenotype (%) (Fibroblast [1]; [6]): 22%
Total Cell Count (Fibroblast [1]; [6]): 128
Population Apoptotic (%) (Fibroblast [1]; [7]): 88%
Population Fragmented Nuclei (%) (Fibroblast [1]; [7]): 50%
Population Healthy Nuclei (%) (Fibroblast [1]; [7]): 40%
Population Hoechst High Intensity Objects (%) (Fibroblast [1]; [7]): 43%
Population Membrane Permeable-Phenotype (%) (Fibroblast [1]; [7]): 1%
Population Mitochondria Different-Phenotype (%) (Fibroblast [1]; [7]): 0%
Population Mitotic Cells (%) (Fibroblast [1]; [7]): 11%
Population Normal (%) (Fibroblast [1]; [7]): 56%
Population Pyknosed Nuclei (%) (Fibroblast [1]; [7]): 8%
Population Tubulin-Different-Phenotype (%) (Fibroblast [1]; [7]): 5%
Total Cell Count (Fibroblast [1]; [7]): 552
Population Apoptotic (%) (Fibroblast [1]; [8]): 90%
Population Fragmented Nuclei (%) (Fibroblast [1]; [8]): 36%
Population Healthy Nuclei (%) (Fibroblast [1]; [8]): 3%
Population Hoechst High Intensity Objects (%) (Fibroblast [1]; [8]): 35%
Population Membrane Permeable-Phenotype (%) (Fibroblast [1]; [8]): 20%
Population Mitochondria Different-Phenotype (%) (Fibroblast [1]; [8]): 5%
Population Mitotic Cells (%) (Fibroblast [1]; [8]): 9%
Population Normal (%) (Fibroblast [1]; [8]): 64%
Population Pyknosed Nuclei (%) (Fibroblast [1]; [8]): 59%
Population Tubulin-Different-Phenotype (%) (Fibroblast [1]; [8]): 25%
Total Cell Count (Fibroblast [1]; [8]): 821
Population Apoptotic (%) (Fibroblast [1]; [9]): 67%
Population Fragmented Nuclei (%) (Fibroblast [1]; [9]): 35%
Population Healthy Nuclei (%) (Fibroblast [1]; [9]): 51%
Population Hoechst High Intensity Objects (%) (Fibroblast [1]; [9]): 14%
Population Membrane Permeable-Phenotype (%) (Fibroblast [1]; [9]): 6%
Population Mitochondria Different-Phenotype (%) (Fibroblast [1]; [9]): 3%
Population Mitotic Cells (%) (Fibroblast [1]; [9]): 32%
Population Normal (%) (Fibroblast [1]; [9]): 85%
Population Pyknosed Nuclei (%) (Fibroblast [1]; [9]): 13%
Population Tubulin-Different-Phenotype (%) (Fibroblast [1]; [9]): 9%
Total Cell Count (Fibroblast [1]; [9]): 299
Population Apoptotic (%) (Fibroblast [1]; [10]): 100%
Population Fragmented Nuclei (%) (Fibroblast [1]; [10]): 70%
Population Healthy Nuclei (%) (Fibroblast [1]; [10]): 28%
Population Hoechst High Intensity Objects (%) (Fibroblast [1]; [10]): 53%
Population Membrane Permeable-Phenotype (%) (Fibroblast [1]; [10]): 31%
Population Mitochondria Different-Phenotype (%) (Fibroblast [1]; [10]): 18%
Population Mitotic Cells (%) (Fibroblast [1]; [10]): 0%
Population Normal (%) (Fibroblast [1]; [10]): 46%
Population Pyknosed Nuclei (%) (Fibroblast [1]; [10]): 1%
Population Tubulin-Different-Phenotype (%) (Fibroblast [1]; [10]): 37%
Total Cell Count (Fibroblast [1]; [10]): 122
Growth Rate (Fibroblast [2]; 0 h, replicate number 1, timepoint 0 hours): 0
Growth Rate (Fibroblast [2]; 18 h, replicate number 2, timepoint 18 hours): 1
Growth Rate (Fibroblast [2]; [11]): 1
Growth Rate (Fibroblast [2]; 24 h, replicate number 2, timepoint 24 hours): 0
Growth Rate (U2OS; 0 h, replicate number 2, timepoint 0 hours): 1
Growth Rate (U2OS; 6 h, replicate number 1, timepoint 6 hours): 0
Growth Rate (U2OS; 12 h, replicate number 1, timepoint 12 hours): 0
Growth Rate (U2OS; 18 h, replicate number 1, timepoint 18 hours): 0
Growth Rate (U2OS; [11]): 0

Source: ChEMBL document CHEMBL4689842, “EUbOPEN Chemogenomics Library wave 1” (2021)
